The subject of data set [1] is Mus musculus. The data set is described as follows: Effect on plasma S1P level in C57BL/6J mouse at 10 to 100 mg/kg, po measured after 4 hrs by LC-MS/MS analysis. It counts as functional, organism-based. Particulars: dose 10-100 mg/kg. The gist of the method: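 Five female C57BL/6j mice, 8–10 weeks old, dosed by oral gavage at 10, 30 or 100 mg/kg in 36.1% PEG400/9.1% ethanol/4.6% solutol/50% H2O, or vehicle alone. Plasma S1P measured by LC-MS/MS 4 h post dose and expressed relative to vehicle.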

Data set [2] concerns Mus musculus. The data set is described as follows: Effect on plasma S1P level in C57BL/6J mouse at 3 to 30 mg/kg, ip measured after 6 hrs by LC-MS/MS analysis. The conditions noted are these: dose 3-30 mg/kg.
Data set [3] can be described thus: Drug concentration in C57BL/6J mouse plasma at 10 mg/kg, po measured after 8 hrs LC-MS/MS analysis. Format: ADME, organism-based. The gist of the method:
(§1)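 Three female C57BL/6j mice, 8–10 weeks old, given a single 10 mg/kg oral dose. Vehicle: 36.1% PEG400/9.1% ethanol/4.6% solutol/50% H2O. Blood sampled over time after dosing; plasma compound levels quantified by LC-MS/MS.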

Data set [4] relates to Mus musculus. In words: In vivo inhibition of Spns2 in C57BL/6J mouse assessed as decrease in lymphocytes count administered orally measured after 4 hrs by LC-MS/MS analysis. It counts as functional, organism-based. Particulars: dose 10-100 mg/kg, route po. Put shortly: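 Oral gavage at 10, 30 or 100 mg/kg, or vehicle (36.1% PEG400/9.1% ethanol/4.6% solutol/50% H2O), to five female C57BL/6j mice aged 8–10 weeks. Blood drawn 4 h post dose; lymphocytes counted in 20 μL blood on a haematology analyzer and compared with vehicle.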

For data set [5], the target named is T1, Sphingosine-1-phosphate transporter SPNS2 (Mus musculus) (UniProt Q91VM4).
T1 sequence (whole entry): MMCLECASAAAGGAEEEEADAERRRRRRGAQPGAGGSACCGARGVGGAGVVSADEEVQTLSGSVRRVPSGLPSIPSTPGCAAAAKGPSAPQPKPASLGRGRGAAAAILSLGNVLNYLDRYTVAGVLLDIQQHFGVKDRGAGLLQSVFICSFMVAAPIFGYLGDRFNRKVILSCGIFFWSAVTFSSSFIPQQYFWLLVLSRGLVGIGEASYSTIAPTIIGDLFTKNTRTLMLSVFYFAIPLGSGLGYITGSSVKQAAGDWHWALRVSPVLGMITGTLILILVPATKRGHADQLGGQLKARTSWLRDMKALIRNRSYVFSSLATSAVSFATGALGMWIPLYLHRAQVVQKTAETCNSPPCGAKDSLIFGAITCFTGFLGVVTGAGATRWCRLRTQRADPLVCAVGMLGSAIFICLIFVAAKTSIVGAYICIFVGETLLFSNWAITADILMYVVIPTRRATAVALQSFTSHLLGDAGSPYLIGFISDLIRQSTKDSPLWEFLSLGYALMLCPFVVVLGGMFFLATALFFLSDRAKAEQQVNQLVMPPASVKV
In words: Inhibition of mouse Spns2 expressed in G418-resistant human HeLa cells assessed as decrease in S1P level incubated for 16 to 18 hrs by LC-MS/MS analysis. Particulars: dose upper 10.0 µM, time 16-18 hrs. Format: cell-based. The gist of the method: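 HeLa pools stably expressing mouse Spns2 (G418-selected), with S1P breakdown blocked by 4-deoxypyridoxine 1 mM, NaF 2 mM and Na3VO4 0.2 mM. Cells exposed for 16–18 h at 37 °C to 1 nM–10 μM inhibitor in serum-free 0.2% fatty-acid-free BSA medium. Released S1P quantified by LC-MS/MS; IC50 from dose–response […].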

Data set [6] in a line: Drug uptake in C57BL/6J mouse plasma at 10 mg/kg, po measured after 4 hrs by LC-MS/MS analysis. Format: ADME, organism-based. The conditions noted are these: in vivo. The gist of the method: as §1
Data set [7] has as its target T1, Sphingosine-1-phosphate transporter SPNS2 (Mus musculus). The data set is described as follows: Inhibition of mouse Spns2 expressed in G418-resistant human HeLa cells assessed as decrease in S1P level at 1 uM incubated for 16 to 18 hrs by LC-MS/MS analysis relative to control. It counts as cell-based. Particulars: time 16-18 hrs. Put shortly:
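HeLa cells stably transfected with mouse Spns2 (pcDNA3.1; G418-resistant pools). S1P catabolism blocked with 4-deoxypyridoxine 1 mM, NaF 2 mM and Na3VO4 0.2 mM. Near-confluent cells incubated 16–18 h at 37 °C with 1 μM inhibitor in serum-free medium containing 0.2% fatty-acid-free BSA. Medium S1P measured by LC-MS/MS; reported as % decrease versus no-inhibitor control, in duplicate.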

The source made the active and inactive calls. The calls are words filed in the database; no cut-off is given here. Where only a bound is given, the exact number is not on record here.

As a reminder, the inhibition is the percentage by which the read-out fell short of the control. Consider `CCCCCCCCCCc1ccc(NC(=O)N2CCNCC2)cc1.Cl`, for which the result in the data set with Mus musculus [1] and in the data set with Mus musculus [2] was inactive. The concentration at 8 h in data set [3] is above 500 nM. In addition, the inhibition result in the data set on Mus musculus [4] is “Dose-Dependent Effect”; in data set [5] it was “Dose-Dependent Effect”; in data set [7] it was 91%. In data set [6], the Drug uptake entry is given as “Active”.
Regarding `CCCCCCCCCCc1ccc(NC(=O)N2CCN[C@H](C)C2)cc1`, the inhibition in data set [7] came out at 80%.
For `CCCCCCCCCCc1ccc(NC(=O)N2CCN(C)CC2)cc1`, in data set [7], the inhibition amounted to 3%.

The values are drawn from ChEMBL document CHEMBL5500421 (J Med Chem, 2024).
